Measured values reported in ChEMBL document CHEMBL2331556, “Evidence for the involvement of descending pain-inhibitory mechanisms in the antinociceptive effect of hecogenin acetate” (J Nat Prod, 2013).
The source made the active and inactive calls.

What was measured:
Mus musculus [1] = assay: Toxicity in Swiss webster mouse assessed as decrease in time stayed on rotarod at 10 mg/kg, ip measured after 30 mins by rotarod test; assay type: organism-based; design: dose 10 mg/kg, route intraperitoneal; conditions: in vivo, 0.5 h
Mus musculus [2] = assay: Toxicity in Swiss webster mouse assessed as effect on motor performance at 40 mg/kg, ip measured after 30 mins by rotarod test; assay type: organism-based; design: dose 40 mg/kg, route intraperitoneal; conditions: in vivo, 0.5 h
Summary of the method: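 Rotarod. Mice pre-selected 24 h earlier; those failing to stay on the bar for two consecutive 120 s periods were excluded. Dosing ip: test agent 40 mg/kg, or vehicle (Tween 20 5%, 200 μL). Time on rod recorded up to 120 s and reported as group mean time (s). n = 6/group; ANOVA with Tukey post hoc.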

Mus musculus [3] = assay: Antinociceptive activity in Swiss webster mouse assessed as latency response at 40 mg/kg, ip administered 30 mins prior to 1 mg/kg, ip mu-opioid receptor antagonist, CTOP challenge measured up to 7 hrs by warm water-tail flick test; assay type: functional, organism-based
Summary of the method: (§1)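 Mice habituated to a restraint cylinder 20 min/day for 5 days. Tail tip (2 cm) immersed in 50 ± 0.5 °C water; tail-withdrawal latency recorded, 16 s cut-off. Latency taken at baseline and up to 7 h after dosing. Vehicle Tween 20 5%. Means ± SEM, n = 6 mice/group; repeated-measures two-way ANOVA with Bonferroni post hoc.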

Mus musculus [4] = assay: Antinociceptive activity in ip dosed Swiss webster mouse assessed as increase in latency response […] by warm water-tail flick test; assay type: functional, organism-based
Mus musculus [5] = assay: Antinociceptive activity in Swiss webster mouse assessed as latency response at 40 mg/kg, ip administered 30 mins after 2 mg/kg, ip KATP channel blocker, glibenclamide challenge measured up to 7 hrs by warm water-tail flick test; assay type: functional, organism-based; summary of the method: as §1
Mus musculus [6] = assay: Antinociceptive activity in Swiss webster mouse assessed as latency response at 40 mg/kg, ip administered 15 mins after 5 mg/kg, ip nonselective opioid receptor antagonist, naloxone challenge measured up to 7 hrs by warm water-tail flick test; assay type: functional, organism-based; summary of the method: as §1
Mus musculus [7] = assay: Antinociceptive activity in Swiss webster mouse assessed as latency response at 40 mg/kg, ip administered 15 mins after 0.5 mg/kg, sc kappa-opioid receptor antagonist, nor-BNI challenge measured up to 7 hrs by warm water-tail flick test; assay type: functional, organism-based; summary of the method: as §1
Mus musculus [8] = assay: Antinociceptive activity in Swiss webster mouse assessed as latency response at 40 mg/kg, ip administered 5 mins after 3 mg/kg, sc delta-opioid receptor antagonist, naltrindole challenge measured up to 7 hrs by warm water-tail flick test; assay type: functional, organism-based; summary of the method: as §1
Mus musculus [9] = assay: Activation of neurons in Swiss webster mouse periaqueductal gray assessed as increase in number of Fos-positive cells at 5 to 40 mg/kg, ip measured after 2 hrs by immunohistochemical analysis; assay type: functional, organism-based
Summary of the method: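 Mice given 5, 10, 20 or 40 mg/kg ip or vehicle, perfused 2 h later. Frozen 20 μm transverse periaqueductal gray sections: PBS washes, 0.1 M glycine, blocked in 1% BSA, overnight rabbit anti-Fos, then 1 h Alexa Fluor 594 anti-rabbit. No-primary control included. Fos-positive cells counted; n = 6/group; ANOVA with Tukey post hoc.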

Mus musculus [10] = assay: Antinociceptive activity in Swiss webster mouse assessed as increase in latency response at 5 mg/kg sc administered 40 mins prior to test measured for 3 hrs by warm water-tail flick test; assay type: functional, organism-based; design: dose 5 mg/kg; summary of the method: as §1

CN1C(=O)CN=C(c2ccccc2)c2cc(Cl)ccc21 [DIAZEPAM]
Activity (Mus musculus [1]): Toxic

CC(=O)O[C@H]1CC[C@@]2(C)[C@@H](CC[C@@H]3[C@@H]2CC(=O)[C@]2(C)[C@@H]4[C@H](C[C@@H]32)O[C@]2(CC[C@@H](C)CO2)[C@H]4C)C1 [HECOGENIN ACETATE]
Activity (Mus musculus [2]): Non-toxic
Activity (Mus musculus [3]): inactive
Activity (Mus musculus [4]): Dose-dependent effect
Activity (Mus musculus [5]): inactive
Activity (Mus musculus [6]): inactive
Activity (Mus musculus [7]): inactive
Activity (Mus musculus [8]): inactive
Activity (Mus musculus [9]): Active

CN1CC[C@]23c4c5ccc(O)c4O[C@H]2[C@@H](O)C=C[C@H]3[C@H]1C5
Activity (Mus musculus [10]): Active
